Bioassay records deposited in PubChem by several laboratories.
Only some compounds are listed: those with a hit (about 8.4% of all), similar ones and a draw of the others.
Cav32 inh: Cav3.2 calcium influx blockers – cell-based, Fluo-4 calcium fluorescence, FDSS, MLSMR library, primary screen | 100,000 tested, 4% active | Voltage-dependent T-type calcium channel subunit alpha-1H (Homo sapiens), O95180 | B-score at 10 µM | Cav3.2-expressing cells; stronger effect = lower value | AID 449739, 2010;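 active means single-dose well whose peak fluorescence ratio is a statistical outlier from its plate by either plate-standardised score or position-corrected B-score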
PostGolgi yeast: phenotypic screen on post-Golgi transport, primary screen; AID 739, 2007; 98,000 tested, 0.9% active; inhibition, % at 10 µM; post-Golgi transport phenotypic cell assay;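 further: yeast cells grown in 1536-well plates; yeast grown about 18 h at 30C before absorbance read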
PostGolgi ctrl: growth inhibition of yeast control strain, primary screen, counter-screen for post-Golgi transport modulator project. efflux-deficient yeast background strain, growth absorbance A615, 16 h. inhibition, % at 10 µM. 98,000 tested, 5% active
Ecoli WT expand: growth inhibitors of wild-type E. coli, primary screen, strain BW25113, expanded library, OD600; OD600 absorbance; growth inhibition, % at 100 µM; 98,000 tested, 0.15% active; AID 710, 2007;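 active means growth inhibition above about 50% at one test dose, limit read from the data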;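 further: growth measured after 20 h incubation at 37 °C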
Ecoli tolC: growth inhibitors of E. coli tolC mutant, primary screen, strain BW25113 ΔtolC::kan, 384-well. OD615. growth inhibition, % at 10 µM (by protocol). 65,000 tested, 2.2% active;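 active means growth inhibition at or above a cutoff equal to the mean over every tested compound plus 3 SD, cut at about 60% in these data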;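 further: growth measured after 20 h incubation at 37 °C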
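Assay system: tolC-deleted E. coli BW25113. Medium: kanamycin-containing LB broth (50 µg/mL). Dosing: 10 µM final, single dose. Timing: bacterial growth with compound for 20 h at 37 °C. Detection: A615 absorbance measurement. Read-out basis: growth inhibition in percent.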
An asterisk follows results filed as active; x = no result given. Unless noted, no stated cut-off is given here; in the data, active means inhibition above about 30%; inactive means the rest.

SMILES	Cav32 inh	PostGolgi yeast	PostGolgi ctrl	Ecoli WT expand	Ecoli tolC
Cc1ccc(Cn2c(C(C)Nc3nc(-c4ccc(Cl)c([N+](=O)[O-])c4)cs3)nc3cc(C(F)(F)F)ccc32)cc1 (stereo not drawn)	0.516	x	x	x	x
CCN1CCN(CC(=O)Nc2cccc(C)c2)C(=O)C1=O	-0.763	x	x	x	-9.9
COCCCn1c(SCC(=O)N2CCCC(C)C2)nnc1-c1ccco1 (stereo not drawn)	0.237	-2.6	0.9	-2.0	-6.2
Cc1ccc2c(=O)c(CN(C)C3CCN(C)CC3)c(C)[nH]c2c1C	x	x	x	x	14.3
CS(=O)(=O)N(CC(=O)Nc1ccccc1Sc1ccccc1)C1CCCCC1	-5.88*	6.1	12.0	-20.0	x
Cc1noc(NS(=O)(=O)c2ccc(NC(=O)CSc3nc4ccccc4s3)cc2)c1C	0.00645	-2.5	32.7*	6.0	42.4
CCC(C(=O)O/N=C(\N)c1ccc(Cl)cc1)c1ccccc1 (stereo not drawn)	-5.62*	-2.6	14.6	-6.0	x
O=C(N=Nc1c(O)[nH]c2ccc(Br)cc12)c1ccccc1-n1cccc1	x	1.8	36.5*	3.0	x
Cc1cccc(-c2noc(CN(C(=O)c3ccc4c(c3)OCO4)C(C)C)n2)c1	-5.14*	5.6	3.0	0.0	12.8
Cc1cccc(NS(=O)(=O)c2cc(C(=O)N3CCN(C)CC3)ccc2C)c1	-1.12	-4.2	32.1*	10.0	x
CC(=O)Nc1nc2ccccc2n1Cc1ccccc1C	0.153	-11.0	-4.2	4.0	98.1*
CCCCNC1=C(Br)C(=O)CC(C)(C)C1	0.055	2.6	5.0	2.0	9.3
Cc1ccc(CNc2ccc3c(c2)OCO3)cc1	-0.452	2.4	10.0	-6.0	30.8
O=S(=O)(c1ccc(Br)s1)N1CCN(c2ccccn2)CC1	-1.55	1.6	51.2*	2.0	14.4
COc1cccc(C(=O)O/N=C/c2ccc(Sc3ccc(C)cc3)nc2)c1	0.349	-3.9	10.7	-10.0	x
Cc1ccc2cc(CCNC(=O)c3ccc4c(c3)OCO4)c(=O)[nH]c2c1C	-0.458	2.2	1.8	6.0	x
CC1=C(C(=O)OCC(C)C)C(c2cc3c(cc2Br)OCO3)NC(=O)N1C (stereo not drawn)	-0.782	-1.6	37.7*	6.0	66.4*
CCCn1c(N)c(C(=O)CSc2nnc(Cc3ccccc3)o2)c(=O)n(C)c1=O	-7.83*	3.1	7.7	-4.0	10.9
O=C(NNC(=O)c1ccccc1-n1cccc1)c1ccc(Cl)cc1Cl	0.349	3.4	14.4	1.0	x
CN(C)CCCNCC(=O)Nc1ccccc1N1CCOCC1	0.148	1.4	-2.5	-4.0	x
C=CCSc1nnc(-c2sc(-c3ccccc3)nc2C)n1C	-0.0119	6.1	10.1	2.0	x
CCOC(=O)c1c(NC(=O)CSc2nnc(Cc3ccccc3)o2)sc(C)c1C	-4.49*	x	x	x	x
COc1ccc(OC)c(NC(=O)C23CCC(C)(C(=O)C2)C3(C)C)c1 (stereo not drawn)	0.606	-14.1	5.9	4.0	3.4
Cc1ccc(CN2C(=O)CCSc3ccc(Cl)cc32)cc1	-4.9*	3.8	45.8*	0.0	x
Cc1ccc(-c2noc(CN(C(=O)CCN3C(=O)c4ccccc4C3=O)C(C)C)n2)cc1	-1.55	-2.0	10.6	3.0	8.3
SMILES	Cav32 inh	PostGolgi yeast	PostGolgi ctrl	Ecoli WT expand	Ecoli tolC
C[C@H]1COc2c(C3(N)CC3)c(F)cc3c(=O)c(C(=O)O)cn1c23	0.546	x	x	x	x
CC(=O)c1nc2ccccc2n1S(=O)(=O)c1ccc(C)cc1	-0.412	8.3	39.9*	-3.0	-13.8
COc1ccc2c(c1)SCC(=O)N2C	-0.0495	x	x	x	x
Clc1ccccc1-c1nnc2sc(-c3ccccn3)nn12	-0.303	x	x	x	-9.9
Cc1ccc(-n2c(Cc3cccn3C)nnc2SCC(=O)Nc2nnc(C)s2)cc1	-0.527	12.8	-2.4	1.0	-0.7
Cn1c(CNc2ccc(Cl)cc2)nc2ccccc21	-2.03	-14.0	20.2	18.0	26.3
N#C/C(=C/c1ccc(N2CCCCCC2)o1)c1cccc(F)c1	-4.27*	-5.2	1.2	-2.0	x
N#CC1=C(N)c2ccccc2CC12CCCCC2	-2.16	1.1	38.9*	11.0	x
Cc1nnc(SCCn2c(N3CC(C)CC(C)C3)nc3c2c(=O)[nH]c(=O)n3C)s1 (stereo not drawn)	1.27	-4.8	1.0	0.0	-5.6
Cc1nn(-c2ccccc2)c(C)c1/C=N/NC(=O)c1cc(C23CC4CC(CC(C4)C2)C3)[nH]n1	0.871	-2.3	60.2*	-8.0	x
CC(c1ccco1)N(C(=O)c1cccs1)c1ccccn1 (stereo not drawn)	0.324	3.0	41.4*	-1.0	6.5
Fc1ccc2nc3n(c2c1F)CCCCCC3	-0.209	0.9	39.7*	2.0	11.9
Cc1nc(P(=O)(c2ccccc2)c2ccccc2)c(N2CCOCC2)o1	0.93	2.0	0.8	0.0	-9.3
NCCCC[C@H](NC(=O)C1CCNCC1)c1nnc(CN)o1	0.137	x	x	x	x
COc1ccc(CNC(=O)c2nnn(Cc3ccc(OC)cc3)c2N)cc1	-5.24*	5.3	0.5	-5.0	-2.5
O=C(c1ccc(N2CCCCC2)c([N+](=O)[O-])c1)N(Cc1ccccc1)c1ccccn1	-4.46*	4.1	10.4	-31.0	x
Cc1nc(NC(=O)c2ccccc2)sc1-c1csc(Nc2ccc(Cl)cc2)n1	1.08	-7.4	19.3	-24.0	x
CCOC(=O)CN1C(=O)C(Sc2n[nH]c(-c3ccc(C)cc3)n2)CCc2ccccc21 (stereo not drawn)	-3.46*	-4.5	3.4	3.0	x
COc1cc2c(cc1NC(=O)C(C)N1CCN(S(=O)(=O)c3ccc(C)c(C)c3)CC1)oc1ccccc12 (stereo not drawn)	-2.76	-4.9	3.1	-2.0	x
COc1ccc(C(c2nnnn2Cc2ccccc2)N2CCN(c3ccccc3)CC2)cc1 (stereo not drawn)	-4.55*	x	x	x	25.0
O=C(NCc1ccccc1)c1ccc(-c2ccccc2F)o1	-4.23*	-1.1	23.1	4.0	21.8
Cc1cccc(OCCn2c(CCCO)nc3ccccc32)c1	-2.73	4.7	30.3*	6.0	4.3
CCc1cccc(NC(=O)CCSCCC(=O)Nc2cccc(CC)c2)c1	-7.46*	-7.7	2.4	-7.0	x
COc1cc(C(c2nnnn2C(C)(C)C)N2CCN(C)CC2)cc(OC)c1OC (stereo not drawn)	0.129	-0.8	0.8	0.0	-12.0
Cc1nn(-c2ccccc2)c2c1/C(=N/O)CC(C)(C)C2	x	2.1	6.4	0.0	26.3
CCCn1nnc(NC(=O)C(c2ccccc2)c2ccccc2)n1	-0.591	34.2*	7.6	-8.0	x
Cc1cc(N2CCN(c3ccccc3)CC2)nc(NCc2ccccc2)n1	-0.0154	0.8	47.4*	-4.0	53.1
